From ChEMBL document CHEMBL1151465, “Interactions of methylene blue with human disulfide reductases and their orthologues from Plasmodium falciparum” (Antimicrob Agents Chemother, 2008) come the findings set out here.

A short description of data set [1]: Dissociation constant, pKa of the compound. The class given is physicochemical.
A short description of data set [2]: Solubility in 100 mM phosphate buffer at pH 7.0. It counts as physicochemical.
Data set [3] concerns the target T1, Dihydrolipoyl dehydrogenase, mitochondrial (Sus scrofa, UniProt P09623).
T1 sequence (P09623 whole entry): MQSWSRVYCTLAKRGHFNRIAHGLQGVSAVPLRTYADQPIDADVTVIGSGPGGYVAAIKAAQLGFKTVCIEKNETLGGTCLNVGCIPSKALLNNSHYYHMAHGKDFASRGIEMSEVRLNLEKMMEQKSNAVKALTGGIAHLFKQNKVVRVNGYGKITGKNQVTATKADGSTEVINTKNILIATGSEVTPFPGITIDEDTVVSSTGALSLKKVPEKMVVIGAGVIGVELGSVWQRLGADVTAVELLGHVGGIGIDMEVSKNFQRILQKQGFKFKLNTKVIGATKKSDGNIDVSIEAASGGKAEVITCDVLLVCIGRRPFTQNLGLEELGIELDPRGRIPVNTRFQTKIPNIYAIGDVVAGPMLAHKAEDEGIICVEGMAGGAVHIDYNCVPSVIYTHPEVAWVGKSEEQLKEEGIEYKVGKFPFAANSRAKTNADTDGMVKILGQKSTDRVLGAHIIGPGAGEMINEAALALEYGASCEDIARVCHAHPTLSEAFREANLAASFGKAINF
Briefly: Inhibition of pig recombinant dihydrolipoamide dehydrogenase at pH 7.3.

For the next data set, the system named is Plasmodium falciparum. The experiment in a line: Antiplasmodial activity after 42 hrs against chloroquine-resistant Plasmodium falciparum K1 treated for 6 hrs by Giemsa stain. It counts as functional, organism-based.
The nature of data set [4]: Stability at pH 5.0. The settings on record: buffer. The class given is physicochemical.
For data set [5], the target named is T2, Dihydrolipoyl dehydrogenase (Plasmodium falciparum, UniProt Q6KCB6).
T2 sequence (Q6KCB6 whole entry): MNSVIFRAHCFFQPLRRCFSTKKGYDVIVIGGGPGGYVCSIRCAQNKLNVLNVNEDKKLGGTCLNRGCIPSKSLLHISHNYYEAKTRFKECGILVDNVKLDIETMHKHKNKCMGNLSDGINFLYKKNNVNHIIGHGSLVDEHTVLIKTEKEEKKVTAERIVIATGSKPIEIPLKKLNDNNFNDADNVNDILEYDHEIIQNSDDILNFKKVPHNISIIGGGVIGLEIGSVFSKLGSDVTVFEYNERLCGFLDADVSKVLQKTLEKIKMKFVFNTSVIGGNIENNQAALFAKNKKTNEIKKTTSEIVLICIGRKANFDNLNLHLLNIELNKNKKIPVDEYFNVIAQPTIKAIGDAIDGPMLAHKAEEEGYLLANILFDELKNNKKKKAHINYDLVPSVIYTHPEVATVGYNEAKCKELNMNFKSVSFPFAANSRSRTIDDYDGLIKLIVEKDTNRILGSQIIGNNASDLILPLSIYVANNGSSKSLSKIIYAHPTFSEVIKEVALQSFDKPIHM
Briefly: Inhibition of Plasmodium falciparum recombinant dihydrolipoamide dehydrogenase at pH 7.3.

Data set [6] in a line: Inhibition of human recombinant glutathione reductase C58A mutant expressed in Escherichia coli SG5 at pH 6.9.
The target in data set [7] is T3, Glutathione reductase, mitochondrial (Homo sapiens, UniProt P00390).
T3 sequence (P00390 whole entry): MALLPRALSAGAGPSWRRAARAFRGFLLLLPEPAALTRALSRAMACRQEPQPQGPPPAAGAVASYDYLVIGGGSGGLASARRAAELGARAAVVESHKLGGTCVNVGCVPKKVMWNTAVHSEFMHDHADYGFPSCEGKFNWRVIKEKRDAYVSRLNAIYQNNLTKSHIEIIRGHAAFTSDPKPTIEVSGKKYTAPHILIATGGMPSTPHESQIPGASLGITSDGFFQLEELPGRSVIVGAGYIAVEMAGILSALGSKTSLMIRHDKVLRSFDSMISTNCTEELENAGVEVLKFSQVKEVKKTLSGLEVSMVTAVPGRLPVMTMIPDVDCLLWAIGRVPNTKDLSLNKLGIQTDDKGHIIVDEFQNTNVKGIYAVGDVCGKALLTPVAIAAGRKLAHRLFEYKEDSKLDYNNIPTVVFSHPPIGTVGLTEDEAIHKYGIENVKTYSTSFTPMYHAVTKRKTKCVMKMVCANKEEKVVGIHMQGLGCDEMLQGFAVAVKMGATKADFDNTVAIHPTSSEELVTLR
Briefly: Inhibition of human recombinant glutathione reductase at pH 6.9. The essentials: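 Recombinant human GR was assayed with its physiological disulfide substrate at 10 mU/ml enzyme and 25°C. The buffer was 47 mM potassium phosphate, 1 mM EDTA and 200 mM KCl at pH 6.9, with NADPH as reductant. MB came from stocks in water. IC50 values were treated as Ki, assuming noncompetitive inhibition.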

The nature of data set [8]: Inhibition of human recombinant glutathione reductase C58A/C63A mutant expressed in Escherichia coli SG5 at pH 6.9.
Data set [9] is described as follows: Inhibition of human recombinant glutathione reductase C63A mutant expressed in Escherichia coli SG5 at pH 6.9.
A short description of data set [10]: Inhibition of Plasmodium falciparum thioredoxin reductase at pH 7.4. The method in brief:
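Recombinant P. falciparum TrxR, at 25°C in 100 mM potassium phosphate, 2 mM EDTA (pH 7.4). Cognate-substrate reaction was run with 10 mU/ml enzyme, NADPH and P. falciparum thioredoxin 1 as substrate. IC50 taken as Ki, assuming noncompetitive inhibition.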

The target of the next data set is Albumin (Bos taurus, UniProt P02769). The experiment in a line: Binding affinity to bovine serum albumin by fluorescence spectroscopy. The class given is ADME. Particulars: read-out: Kdiss; call rule not given here.
Data set [11] in a line: Inhibition of Plasmodium falciparum glutathione reductase at pH 6.9. The essentials:
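Recombinant P. falciparum GR, assayed at 25°C in 47 mM potassium phosphate, 1 mM EDTA, 200 mM KCl (pH 6.9). Physiological GSSG reduction was run with 10 mU/ml enzyme and NADPH. IC50 values were taken as Ki, assuming noncompetitive inhibition.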

Data set [12] concerns the target T4, Thioredoxin reductase 1, cytoplasmic (Homo sapiens, UniProt Q16881).
T4 sequence (Q16881 whole entry): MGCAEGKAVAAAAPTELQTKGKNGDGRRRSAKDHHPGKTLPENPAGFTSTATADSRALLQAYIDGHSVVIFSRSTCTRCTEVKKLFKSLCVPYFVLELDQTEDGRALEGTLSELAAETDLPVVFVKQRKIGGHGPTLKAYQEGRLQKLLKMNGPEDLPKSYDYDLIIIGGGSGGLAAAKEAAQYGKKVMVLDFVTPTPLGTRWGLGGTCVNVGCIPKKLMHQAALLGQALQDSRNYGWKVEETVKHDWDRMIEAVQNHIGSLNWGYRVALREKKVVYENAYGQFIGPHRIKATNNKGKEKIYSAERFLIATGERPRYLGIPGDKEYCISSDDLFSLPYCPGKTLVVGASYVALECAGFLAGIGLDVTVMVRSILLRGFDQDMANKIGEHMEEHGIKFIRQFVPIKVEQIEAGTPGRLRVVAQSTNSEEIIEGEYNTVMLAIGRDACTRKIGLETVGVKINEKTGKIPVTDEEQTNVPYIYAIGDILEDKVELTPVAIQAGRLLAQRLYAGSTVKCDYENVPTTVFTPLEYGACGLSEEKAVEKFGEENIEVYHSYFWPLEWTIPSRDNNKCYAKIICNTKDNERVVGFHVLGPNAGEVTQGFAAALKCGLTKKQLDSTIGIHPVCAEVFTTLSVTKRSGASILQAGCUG
Briefly: Inhibition of human recombinant TrxR1 at pH 7.4. The essentials:
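Human TrxR (recombinant, or from placenta) was assayed at 10 mU/ml, 25°C, with its physiological substrate. The buffer was 100 mM potassium phosphate and 2 mM EDTA at pH 7.4, with NADPH as reductant. Routine measurements used His-tagged human thioredoxin 1 Cys73Ser. MB came from stocks in water. IC50 values were treated as Ki, assuming noncompetitive inhibition.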

Sequence of Albumin (P02769 whole entry): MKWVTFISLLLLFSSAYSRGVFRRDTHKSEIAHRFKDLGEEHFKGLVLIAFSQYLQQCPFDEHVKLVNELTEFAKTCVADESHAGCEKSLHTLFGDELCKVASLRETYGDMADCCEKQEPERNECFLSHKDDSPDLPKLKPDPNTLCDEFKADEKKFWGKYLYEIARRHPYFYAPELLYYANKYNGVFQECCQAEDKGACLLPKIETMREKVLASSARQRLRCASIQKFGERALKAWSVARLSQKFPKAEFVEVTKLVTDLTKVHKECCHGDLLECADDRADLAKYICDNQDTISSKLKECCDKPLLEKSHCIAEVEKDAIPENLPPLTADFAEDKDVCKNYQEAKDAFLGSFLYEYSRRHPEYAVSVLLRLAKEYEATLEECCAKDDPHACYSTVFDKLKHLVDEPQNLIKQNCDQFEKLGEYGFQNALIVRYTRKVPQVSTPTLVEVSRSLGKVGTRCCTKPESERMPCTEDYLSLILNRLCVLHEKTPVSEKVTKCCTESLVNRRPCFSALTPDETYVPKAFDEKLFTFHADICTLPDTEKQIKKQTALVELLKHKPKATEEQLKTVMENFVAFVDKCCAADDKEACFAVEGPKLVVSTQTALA

For orientation: pKa means the negative logarithm of the acid dissociation constant. Lower therefore signals a stronger acid or weaker base. The solubility is how much of the substance goes into solution per volume. Higher therefore signals a readily soluble substance. Turning to `CN(C)c1ccc2c(c1)Sc1cc(N(C)C)ccc1N2` [HYDROMETHYLTHIONINE], the pKa in data set [1] amounted to 4.5. Also, the solubility in [2] was < 50 µM.
Usually IC50 stands for the concentration at which inhibition is half-maximal. For orientation: EC50 means the concentration needed to bring the measured effect to its halfway point. Higher therefore signals weaker potency. For `CN(C)c1ccc2nc3ccc(N(C)C)cc3[s+]c2c1.[Cl-]` [METHYLENE BLUE ANHYDROUS], the IC50 in [3] is > 1000 µM; in data set [5], > 1000 µM; in data set [6], “Not Active”; in data set [7], 16.4 µM; in data set [8], “Not Active”; in data set [9], “Not Active”. The IC50 in [10] was determined as 59 µM; in [11] it was 5.4 µM; in [12], 30 µM. This compound also returned an EC50 in the data set on Plasmodium falciparum of 0.0065 µM. Further, in data set [4], the Stability result is “Stable”. Moreover, on Albumin, the Kd was found to be 2.9 µM.
